The record followed here is the RNAGym collection of RNA variant scans (doi:10.1002/anie.201605470).

Sequences and labels used below:
B1: Osa-1-4 twister ribozyme (parent)
chain: CCGCCUAACACUGCCAAUGCCGGUCCCAAGCCCGGAUAAAAGUGGAGGGGGCGG

Variants of B1 are the subject of the data set. Kind of data set: self-cleavage, relative activity (ratio to wild type); higher = more cleavage; co-transcriptional. The procedure, abridged:
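The 48 positions downstream of the cleavage site in a DNA template for a 54-nucleotide Oryza sativa twister ribozyme carried 97 % wild-type base and 1 % of each other base. After in vitro transcription (2 h, 37 °C) with co-transcriptional self-cleavage, the RNA was reverse-transcribed with a template-switching oligonucleotide, PCR-amplified and deep-sequenced. Relative activity is the fraction cleaved, judged by reads with or without upstream sequence and normalised to wild type.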
For the variant C26A C32A, the self-cleavage worked out at 0.05.

Consider C25G G54A, for which the self-cleavage stood at 0.11.

Consider C25G G54C, for which the self-cleavage is 0.07.

In the case of C25G G54U, the self-cleavage stood at 0.25.

As to C25G G48A, the self-cleavage is 0.04.

On to C25G G48U, for which the self-cleavage is 0.02.

On to C25G G48C, for which the self-cleavage is 0.03.

With C25A U37G, the self-cleavage amounted to 0.25.

As for C25A U37C, the self-cleavage is 0.14.

Take C25A U37A: the self-cleavage was determined as 0.11.

For the variant C25G G30C, the self-cleavage worked out at 0.02.

For the variant C25G G30A, the self-cleavage came to 0.02.

For C25G G30U, the self-cleavage is 0.02.

C25G G35U: the self-cleavage was determined as 0.07.

Turning to C25G G35A, the self-cleavage was found to be 0.12.

On to C25G G35C, for which the self-cleavage was found to be 0.05.

C25A C31A: the self-cleavage is 0.04.

As for C25A C31U, the self-cleavage was found to be 0.03.

Turning to C25A C31G, the self-cleavage came out at 0.03.

For C25G U24C, the self-cleavage is 0.03.

With C25G U24G, the self-cleavage is 0.02.

Take C25G U24A: the self-cleavage is 0.03.

C25A C33U: the self-cleavage was determined as 0.07.

As to C25A C33A, the self-cleavage was found to be 0.05.

In the case of C25A C33G, the self-cleavage is 0.02.

Regarding C25G U18A, the self-cleavage was determined as 0.08.

With C25G U18G, the self-cleavage worked out at 0.18.

As to C25G U18C, the self-cleavage was determined as 0.13.

C25U C9G: the self-cleavage was 0.18.

Take C25U C9A: the self-cleavage turned out to be 0.23.

C25U C9U: the self-cleavage is 0.33.

In the case of C25A G23C, the self-cleavage stood at 0.02.

For the variant C25A G23A, the self-cleavage is 0.06.

Consider C25A G23U, for which the self-cleavage stood at 0.03.

For the variant C25A C52A, the self-cleavage was determined as 0.14.

For C25A C52G, the self-cleavage stood at 0.17.

In the case of C25A C52U, the self-cleavage was found to be 0.17.

Consider C25U C31G, for which the self-cleavage worked out at 0.31.

In the case of C25U C31A, the self-cleavage amounted to 0.04.

Consider C25U C31U, for which the self-cleavage was 0.13.

With C25U G51U, the self-cleavage is 0.17.

As for C25U G51C, the self-cleavage is 0.06.

Turning to C25U G51A, the self-cleavage came out at 0.51.

With C25G G49C, the self-cleavage is 0.7.

For C25G G49U, the self-cleavage came to 0.61.

As for C25G G49A, the self-cleavage is 0.07.

As to C25A U12C, the self-cleavage amounted to 0.04.

C25A U12A: the self-cleavage amounted to 0.06.

For the variant C25A U12G, the self-cleavage was 0.06.

Regarding C25A G22U, the self-cleavage came out at 0.07.

Consider C25A G22A, for which the self-cleavage worked out at 0.15.

As for C25A G22C, the self-cleavage was determined as 0.03.

Consider C25U G45U, for which the self-cleavage is 0.05.

For the variant C25U G45C, the self-cleavage came out at 0.05.

C25U G45A: the self-cleavage was 0.06.

With U24C U43G, the self-cleavage turned out to be 0.05.

Turning to U24C U43A, the self-cleavage is 0.08.

U24C U43C: the self-cleavage was determined as 0.06.

Regarding C25U G44A, the self-cleavage was determined as 0.32.

In the case of C25U G44C, the self-cleavage amounted to 0.84.

For C25U G44U, the self-cleavage is 0.56.

As for C25A C26G, the self-cleavage came to 0.05.

Take C25A C26U: the self-cleavage was 0.08.

Turning to C25A C26A, the self-cleavage was determined as 0.04.

On to C25A G42C, for which the self-cleavage was found to be 0.04.

For C25A G42U, the self-cleavage was 0.03.

As to C25A G42A, the self-cleavage came out at 0.06.

In the case of C26A G45C, the self-cleavage is 0.02.

On to C26A G45U, for which the self-cleavage turned out to be 0.02.

As to C26A G45A, the self-cleavage came out at 0.02.

Regarding U24G U43A, the self-cleavage turned out to be 0.03.

Take U24G U43G: the self-cleavage amounted to 0.07.

Take U24G U43C: the self-cleavage was 0.03.

Take U24G U37A: the self-cleavage worked out at 0.04.

On to U24G U37G, for which the self-cleavage turned out to be 0.04.

For U24G U37C, the self-cleavage turned out to be 0.02.

In the case of C25U U43C, the self-cleavage is 0.13.

For C25U U43A, the self-cleavage came out at 0.29.

In the case of C25U U43G, the self-cleavage stood at 0.17.

As for C25A G51U, the self-cleavage stood at 0.06.

C25A G51C: the self-cleavage turned out to be 0.05.

As to C25A G51A, the self-cleavage turned out to be 0.1.

Turning to C26A G48A, the self-cleavage was determined as 0.03.

Turning to C25U G53C, the self-cleavage came out at 0.06.

For C25U G53A, the self-cleavage was 0.25.

For the variant C25U G53U, the self-cleavage was 0.11.

With C25G G53C, the self-cleavage was determined as 0.02.

In the case of C25G G53U, the self-cleavage stood at 0.06.

C25G G53A: the self-cleavage was 0.08.

Consider C25U G22C, for which the self-cleavage amounted to 0.07.

As to C25U G22U, the self-cleavage worked out at 0.47.

As to C25U G22A, the self-cleavage was 0.74.

With U24A U43G, the self-cleavage was 0.05.

On to U24A U43A, for which the self-cleavage is 0.07.

Consider U24A U43C, for which the self-cleavage turned out to be 0.07.

For the variant C25U C32A, the self-cleavage amounted to 0.06.

For the variant C25U C32U, the self-cleavage is 0.08.

With C25U C32G, the self-cleavage is 0.1.

With C25G G13A, the self-cleavage came to 0.03.

With C25G G13U, the self-cleavage stood at 0.01.

For C25G G13C, the self-cleavage came out at 0.01.

As for C25U U24G, the self-cleavage worked out at 0.04.

Regarding C25U U24A, the self-cleavage was found to be 0.06.

As for C25U U24C, the self-cleavage came to 0.08.

Take C26A G47C: the self-cleavage came out at 0.02.

Consider C26A G47U, for which the self-cleavage was 0.03.

In the case of C26A G47A, the self-cleavage is 0.03.

As for C25U G49C, the self-cleavage came out at 0.06.

Regarding C25U G49U, the self-cleavage came to 0.71.

Regarding C25U G49A, the self-cleavage turned out to be 0.77.

For the variant C25G C26U, the self-cleavage came to 0.07.

On to C25G C26A, for which the self-cleavage was determined as 0.01.

Consider C25G C26G, for which the self-cleavage was found to be 0.12.

Regarding C25G G19U, the self-cleavage worked out at 0.04.

As for C25G G19A, the self-cleavage came to 0.06.

Turning to C25G G19C, the self-cleavage was 0.03.

For the variant C25A G53U, the self-cleavage turned out to be 0.05.

For C25A G53A, the self-cleavage was 0.09.

For C25A G53C, the self-cleavage came out at 0.03.

On to C25A C32G, for which the self-cleavage came out at 0.05.

Take C25A C32U: the self-cleavage came to 0.04.

For the variant C25A C32A, the self-cleavage was 0.08.

As for C25G C32U, the self-cleavage was determined as 0.04.

Turning to C25G C32A, the self-cleavage is 0.03.

On to C25G C32G, for which the self-cleavage is 0.09.

Consider C25G U43G, for which the self-cleavage came out at 0.04.

Regarding C25G U43C, the self-cleavage came out at 0.06.

For the variant C25G U43A, the self-cleavage stood at 0.08.

As to C25A C9G, the self-cleavage turned out to be 0.08.

With C25A C9A, the self-cleavage was determined as 0.05.

For C25A C9U, the self-cleavage was found to be 0.06.

For the variant C26A G22A, the self-cleavage was found to be 0.07.

In the case of C26A G22U, the self-cleavage stood at 0.05.

Take C26A G22C: the self-cleavage was found to be 0.02.

Take C25U U18C: the self-cleavage amounted to 0.84.

In the case of C25U U18G, the self-cleavage turned out to be 0.89.

Consider C25U U18A, for which the self-cleavage was 0.75.

With C26A G30U, the self-cleavage was determined as 0.01.

For the variant C26A G30A, the self-cleavage stood at 0.01.

For the variant C26A G30C, the self-cleavage was found to be 0.02.

As for C25G C9U, the self-cleavage was 0.03.

As for C25G C9G, the self-cleavage is 0.07.

In the case of C25G C9A, the self-cleavage was 0.02.

C25G G44C: the self-cleavage came out at 0.06.

As to C25G G44U, the self-cleavage is 0.05.

Consider C25G G44A, for which the self-cleavage was determined as 0.06.

As for C25A, the self-cleavage was 0.2.

Turning to C25U, the self-cleavage was determined as 0.93.

Regarding C25G, the self-cleavage was found to be 0.12.

Take C25A G45A: the self-cleavage turned out to be 0.03.

As to C25A G45C, the self-cleavage is 0.03.

As to C25A G45U, the self-cleavage turned out to be 0.03.

On to C26A G42U, for which the self-cleavage was 0.02.

Consider C26A G42A, for which the self-cleavage worked out at 0.04.

On to C26A G42C, for which the self-cleavage worked out at 0.03.

Take C25A G13U: the self-cleavage was found to be 0.02.

In the case of C25A G13C, the self-cleavage stood at 0.02.

For C25A G13A, the self-cleavage amounted to 0.03.

For the variant C26A C33A, the self-cleavage is 0.05.

For C26A C33G, the self-cleavage came to 0.02.

Consider C26A C33U, for which the self-cleavage is 0.04.

Take C25G G23A: the self-cleavage stood at 0.06.

For the variant C25G G23U, the self-cleavage was 0.04.

As for C25G G23C, the self-cleavage worked out at 0.04.

For the variant C26A G23U, the self-cleavage came out at 0.02.

As for C26A G23C, the self-cleavage amounted to 0.01.

For C26A G23A, the self-cleavage was 0.04.
